Laboratory results taken from ChEMBL document CHEMBL4480406, “Discovery of an SSTR2-Targeting Maytansinoid Conjugate (PEN-221) with Potent Activity in Vitro and in Vivo” (J Med Chem, 2019).
Where a SMILES comes first, the peptide text is derived from it. [ ]: non-standard residue; d: D form. The star is where a group is joined. Dolaproine = CO[C@@H]([C@@H]1CCCN1)[C@@H](C)C(=O)O; Dil = CC[C@H](C)[C@H](NC)[C@@H](CC(=O)O)OC; X1 = C[C@@H](N*)[C@@H](O)c1ccccc1; NMeV = CN[C@H](C(=O)O)C(C)C

Columns and labels:
[1] = tested on: NCI-H524; experiment: Cytotoxicity in human NCI-H524 cells pre-incubated for 2 hrs followed by compound wash out and subsequently incubated for 70 hrs by Cell Titer Glo assay; assay type: functional, cell-based
In short: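 Cells were then spun, washed with fresh medium, resuspended and grown a further 70 h. Proliferation was read by CellTiter-Glo luminescence, and % inhibition calculated relative to vehicle. IC50 came from a four-parameter nonlinear fit.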

[2] = target: Somatostatin receptor type 2 (Homo sapiens, UniProt P30874); experiment: Displacement of [125I]somatostatin from human SSTR2 expressed in CHO-K1 cell membranes after 240 mins
In short: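 Membranes from CHO-K1 cells stably expressing human SSTR2, prepared in modified HEPES pH 7.4. Nonspecific binding was defined with 1 µM somatostatin. Bound ligand was measured by filtration, 3 washes and counting. Six test concentrations were run, top 10 nM, in five-fold dilutions.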

[3] = tested on: NCI-H524; experiment: Cytotoxicity in human NCI-H524 cells pre-incubated for 2 hrs in presence of 100 uM octreotide followed by compound wash out and subsequently incubated for 70 hrs by Cell Titer Glo assay; assay type: functional, cell-based
In short: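 Octreotide receptor-blockade variant: NCI-H524 cells (5,000/well) were pretreated with octreotide acetate for 30 min, then given compound for 2 h in a ten-point three-fold series.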

[4] = Drug uptake in tumor of CrTac:NCr-Foxn1nu mouse xenografted with human NCI-H69 cells assessed as DM1 level at 1 mg/kg, iv measured after 24 hrs by LC-MS/MS analysis relative to DM1 alone; assay type: ADME, organism-based, Neoplasm; details: in vivo
In short: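 NCI-H69 subcutaneous tumors of 250-600 mm3 in nude mice, groups of 3, dosed i.v. Free DM1 was given in 10% propylene glycol/WFI, conjugates in 10% propylene glycol/5 mM citrate pH 4. Tumors were excised at 24 h and homogenized 1:4 (w/v) in 0.1 M ammonium bicarbonate pH 8.0. Homogenate was reduced with TCEP in acetonitrile (15 min, 37 °C), capped with 0.2 M NEM (15 min, 37 °C), and DM1-NEM quantified by LC-MS/MS against standards in blank tumor homogenate. Values were normalized to DM1 dose.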

Chain of Somatostatin receptor type 2 (P30874 whole entry): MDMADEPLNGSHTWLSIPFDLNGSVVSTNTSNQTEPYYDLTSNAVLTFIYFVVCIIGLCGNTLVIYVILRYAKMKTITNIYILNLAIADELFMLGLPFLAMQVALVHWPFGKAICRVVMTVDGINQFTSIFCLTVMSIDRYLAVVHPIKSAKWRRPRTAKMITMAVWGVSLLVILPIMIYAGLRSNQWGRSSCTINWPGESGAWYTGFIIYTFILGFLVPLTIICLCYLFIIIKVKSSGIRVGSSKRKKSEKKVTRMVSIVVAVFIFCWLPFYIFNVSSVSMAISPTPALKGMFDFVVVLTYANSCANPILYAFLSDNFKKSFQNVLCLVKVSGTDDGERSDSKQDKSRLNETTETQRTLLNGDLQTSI

| SMILES | IC50 [1] [nM] | Ki [2] [nM] | IC50 [3] [nM] | Drug uptake [4] |
| --- | --- | --- | --- | --- |
| COc1cc2cc(c1Cl)N(C)C(=O)C[C@H](OC(=O)[C@H](C)N(C)C(=O)CCS)[C@@]1(C)O[C@H]1[C@H](C)[C@@H]1C[C@@](O)(NC(=O)O1)[C@H](OC)/C=C/C=C(\C)C2 | 11 | – | – | – |
| CC[C@H](C)[C@@H]([C@@H](CC(=O)N1CCC[C@H]1[C@H](OC)[C@@H](C)C(=O)N[C@H](C)[C@@H](O)c1ccccc1)OC)N(C)C(=O)[C@@H](NC(=O)[C@@H](NC)C(C)C)C(C)C (H-[NMeV]V[Dil][Dolaproine]-X1) | 3.7 | – | – | – |
| COc1cc2cc(c1Cl)N(C)C(=O)C[C@H](OC(=O)[C@H](C)N(C)C(=O)CCSSCCNC(=O)[C@@H]1CSSC[C@H](NC(=O)[C@H](N)Cc3ccccc3)C(=O)N[C@@H](Cc3ccc(O)cc3)C(=O)N[C@H](Cc3c[nH]c4ccccc34)C(=O)N[C@@H](CCCCN)C(=O)N[C@@H]([C@@H](C)O)C(=O)N1)[C@@]1(C)O[C@H]1[C@H](C)[C@@H]1C[C@@](O)(NC(=O)O1)[C@H](OC)/C=C/C=C(\C)C2 | 10 | 0.061 | 692 | – |
| COc1cc2cc(c1Cl)N(C)C(=O)C[C@H](OC(=O)[C@H](C)N(C)C(=O)CCSC1CC(=O)N(CC(=O)NC[C@H](NC(=O)[C@@H]3CSSC[C@H](NC(=O)[C@H](N)Cc4ccccc4)C(=O)N[C@@H](Cc4ccc(O)cc4)C(=O)N[C@H](Cc4c[nH]c5ccccc45)C(=O)N[C@@H](CCCCN)C(=O)N[C@@H]([C@@H](C)O)C(=O)N3)C(N)=O)C1=O)[C@@]1(C)O[C@H]1[C@H](C)[C@@H]1C[C@@](O)(NC(=O)O1)[C@H](OC)/C=C/C=C(\C)C2 (some centres not stated) | 91 | 0.14 | 2520 | – |
| COc1cc2cc(c1Cl)N(C)C(=O)C[C@H](OC(=O)[C@H](C)N(C)C(=O)CCSSCCNC(=O)[C@@H](NC(=O)[C@@H]1CSSC[C@H](NC(=O)[C@H](N)Cc3ccccc3)C(=O)N[C@@H](Cc3ccc(O)cc3)C(=O)N[C@H](Cc3c[nH]c4ccccc34)C(=O)N[C@@H](CCCCN)C(=O)N[C@@H]([C@@H](C)O)C(=O)N1)[C@@H](C)O)[C@@]1(C)O[C@H]1[C@H](C)[C@@H]1C[C@@](O)(NC(=O)O1)[C@H](OC)/C=C/C=C(\C)C2 | 44 | – | 528 | Active |
| COc1cc2cc(c1Cl)N(C)C(=O)C[C@H](OC(=O)[C@H](C)N(C)C(=O)CCSSCCCN[C@H](Cc1ccccc1)C(=O)N[C@H]1CSSC[C@@H](C(=O)N[C@H](CO)[C@@H](C)O)NC(=O)[C@H]([C@@H](C)O)NC(=O)[C@H](CCCCN)NC(=O)[C@@H](Cc3c[nH]c4ccccc34)NC(=O)[C@H](Cc3ccccc3)NC1=O)[C@@]1(C)O[C@H]1[C@H](C)[C@@H]1C[C@@](O)(NC(=O)O1)[C@H](OC)/C=C/C=C(\C)C2 | 30 | 0.12 | 221 | Active |
| CO[C@H]1C(=O)[C@]2(C)[C@@H](OC)C[C@H]3OC[C@@]3(OC(C)=O)[C@H]2[C@H](OC(=O)c2ccccc2)[C@]2(O)C[C@H](OC(=O)[C@H](O)[C@@H](NC(=O)OC(C)(C)C)c3ccccc3)C(C)=C1C2(C)C [CABAZITAXEL] | 0.26 | – | – | – |
| CC[C@H](C)[C@@H]([C@@H](CC(=O)N1CCC[C@H]1[C@H](OC)[C@@H](C)C(=O)N[C@H](C)[C@@H](O)c1ccccc1)OC)N(C)C(=O)[C@@H](NC(=O)[C@H](C(C)C)N(C)C(=O)OCCSSCCCN[C@H](Cc1ccccc1)C(=O)N[C@H]1CSSC[C@@H](C(=O)N[C@H](CO)[C@@H](C)O)NC(=O)[C@H]([C@@H](C)O)NC(=O)[C@H](CCCCN)NC(=O)[C@@H](Cc2c[nH]c3ccccc23)NC(=O)[C@H](Cc2ccccc2)NC1=O)C(C)C | 1470 | 0.26 | 560 | – |
| COc1cc2cc(c1Cl)N(C)C(=O)C[C@H](OC(=O)[C@H](C)N(C)C(=O)CCC(C)(C)SSC[C@H](NC(=O)[C@@H]1CSSC[C@H](NC(=O)[C@H](N)Cc3ccccc3)C(=O)N[C@@H](Cc3ccc(O)cc3)C(=O)N[C@H](Cc3c[nH]c4ccccc34)C(=O)N[C@@H](CCCCN)C(=O)N[C@@H]([C@@H](C)O)C(=O)N1)C(N)=O)[C@@]1(C)O[C@H]1[C@H](C)[C@@H]1C[C@@](O)(NC(=O)O1)[C@H](OC)/C=C/C=C(\C)C2 | 27 | 0.075 | 581 | – |
| CO[C@H]1C(=O)[C@]2(C)[C@@H](OC)C[C@H]3OC[C@@]3(OC(C)=O)[C@H]2[C@H](OC(=O)c2ccccc2)[C@]2(O)C[C@H](OC(=O)[C@H](OC(=O)OCCSSCCCN[C@H](Cc3ccccc3)C(=O)N[C@H]3CSSC[C@@H](C(=O)N[C@H](CO)[C@@H](C)O)NC(=O)[C@H]([C@@H](C)O)NC(=O)[C@H](CCCCN)NC(=O)[C@@H](Cc4c[nH]c5ccccc45)NC(=O)[C@H](Cc4ccccc4)NC3=O)[C@@H](NC(=O)OC(C)(C)C)c3ccccc3)C(C)=C1C2(C)C | 150 | 0.77 | 157 | – |
| COc1cc2cc(c1Cl)N(C)C(=O)C[C@H](OC(=O)[C@H](C)N(C)C(=O)CCSSCCCN[C@H](Cc1ccccc1)C(=O)N[C@H]1CSSC[C@@H](C(=O)N[C@H](C(=O)O)[C@@H](C)O)NC(=O)[C@H]([C@@H](C)O)NC(=O)[C@H](CCCCN)NC(=O)[C@@H](Cc3c[nH]c4ccccc34)NC(=O)[C@H](Cc3ccc(O)cc3)NC1=O)[C@@]1(C)O[C@H]1[C@H](C)[C@@H]1C[C@@](O)(NC(=O)O1)[C@H](OC)/C=C/C=C(\C)C2 | 19 | – | 757 | Active |
| COc1cc2cc(c1Cl)N(C)C(=O)C[C@H](OC(=O)[C@H](C)N(C)C(=O)CCSSC[C@H](NC(=O)[C@@H]1CSSC[C@H](NC(=O)[C@H](N)Cc3ccccc3)C(=O)N[C@@H](Cc3ccc(O)cc3)C(=O)N[C@H](Cc3c[nH]c4ccccc34)C(=O)N[C@@H](CCCCN)C(=O)N[C@@H]([C@@H](C)O)C(=O)N1)C(=O)O)[C@@]1(C)O[C@H]1[C@H](C)[C@@H]1C[C@@](O)(NC(=O)O1)[C@H](OC)/C=C/C=C(\C)C2 | 183 | 0.013 | 1600 | – |
| COc1cc2cc(c1Cl)N(C)C(=O)C[C@H](OC(=O)[C@H](C)N(C)C(=O)CCSSCCC(=O)NCCCC[C@H]1C(=O)N[C@@H](Cc3ccc(O)cc3)C(=O)N[C@H](Cc3c[nH]c4ccccc34)C(=O)N[C@@H](CCCCN)C(=O)N[C@@H]([C@@H](C)O)C(=O)N[C@@H](Cc3ccccc3)C(=O)N1C)[C@@]1(C)O[C@H]1[C@H](C)[C@@H]1C[C@@](O)(NC(=O)O1)[C@H](OC)/C=C/C=C(\C)C2 | 60 | 0.1 | 865 | – |
| COc1cc2cc(c1Cl)N(C)C(=O)C[C@H](OC(=O)[C@H](C)N(C)C(=O)CCSSCCOc1ccc(C[C@@H](N)C(=O)N[C@H]3CSSC[C@@H](C(=O)N[C@H](C(=O)O)[C@@H](C)O)NC(=O)[C@H]([C@@H](C)O)NC(=O)[C@H](CCCCN)NC(=O)[C@@H](Cc4c[nH]c5ccccc45)NC(=O)[C@H](Cc4ccc(O)cc4)NC3=O)cc1)[C@@]1(C)O[C@H]1[C@H](C)[C@@H]1C[C@@](O)(NC(=O)O1)[C@H](OC)/C=C/C=C(\C)C2 | 15 | 0.015 | 198 | Active |
| COc1cc2cc(c1Cl)N(C)C(=O)C[C@H](OC(=O)[C@H](C)N(C)C(=O)CCSC1CC(=O)N(CCCNC(=O)CNC(=O)[C@H](CC(C)C)NC(=O)[C@H](Cc3ccccc3)NC(=O)CNC(=O)CCCCCN3C(=O)CC(SCCCN[C@H](Cc4ccccc4)C(=O)N[C@H]4CSSC[C@@H](C(=O)N[C@H](CO)[C@@H](C)O)NC(=O)[C@H]([C@@H](C)O)NC(=O)[C@H](CCCCN)NC(=O)[C@@H](Cc5c[nH]c6ccccc56)NC(=O)[C@H](Cc5ccccc5)NC4=O)C3=O)C1=O)[C@@]1(C)O[C@H]1[C@H](C)[C@@H]1C[C@@](O)(NC(=O)O1)[C@H](OC)/C=C/C=C(\C)C2 (some centres not stated) | 75 | 0.14 | 202 | – |
| CC[C@H](C)[C@@H]([C@@H](CC(=O)N1CCC[C@H]1[C@H](OC)[C@@H](C)C(=O)N[C@H](C)[C@@H](O)c1ccccc1)OC)N(C)C(=O)[C@@H](NC(=O)[C@H](C(C)C)N(C)C(=O)OCCSSC[C@H](NC(=O)[C@@H]1CSSC[C@H](NC(=O)[C@H](N)Cc2ccccc2)C(=O)N[C@@H](Cc2ccc(O)cc2)C(=O)N[C@H](Cc2c[nH]c3ccccc23)C(=O)N[C@@H](CCCCN)C(=O)N[C@@H]([C@@H](C)O)C(=O)N1)C(N)=O)C(C)C | 1260 | 0.18 | 1430 | – |
| COc1cc2cc(c1Cl)N(C)C(=O)C[C@H](OC(=O)[C@H](C)N(C)C(=O)CCSSC[C@@H](CO)NC(=O)[C@@H]1CSSC[C@H](NC(=O)[C@H](N)Cc3ccccc3)C(=O)N[C@@H](Cc3ccc(O)cc3)C(=O)N[C@H](Cc3c[nH]c4ccccc34)C(=O)N[C@@H](CCCCN)C(=O)N[C@@H]([C@@H](C)O)C(=O)N1)[C@@]1(C)O[C@H]1[C@H](C)[C@@H]1C[C@@](O)(NC(=O)O1)[C@H](OC)/C=C/C=C(\C)C2 | 42 | 0.018 | 1390 | – |
